Results on five compounds are retold here after ChEMBL document CHEMBL1157229, “Phaeofurans and sorbicillin analogues from a fungicolous Phaeoacremonium species (NRRL 32148)” (2006).

In one assay the test system is Aspergillus flavus. Briefly: Antifungal activity against Aspergillus flavus NRRL 6541 at 200 ug/disk after 48 hrs by standard disk diffusion assay. It counts as functional. The following applies: for zone of inhibition at 200 µg/disc: NRRL 6541, 48 h, read-out: IZ. The procedure, abridged:
(§1)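 Compounds applied at 200 µg per disk. Read-out was the zone diameter (mm) around the disk at 48 h. Zones were scored as clear, partial clearing, or reduced sporulation of the fungus.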
Background: A growth-free zone around the sample is the usual read-out of agar diffusion tests.

The test system of a further assay is Fusarium verticillioides. The assay can be described thus: Antifungal activity against Fusarium verticillioides NRRL 25457 at 200 ug/disk after 48 hrs by standard disk diffusion assay. The assay is classed as functional, organism-based. The essentials:
as §1

Another assay deals with Staphylococcus aureus. The assay can be described thus: […] activity against Staphylococcus aureus ATCC 29213 at 200 ug/disk after 48 hrs by standard disk diffusion assay. The assay is classed as functional, organism-based.
The subject of another assay is Escherichia coli. Briefly: […] activity against Escherichia coli ATCC 25922 at 200 ug/disk after 48 hrs by standard disk diffusion assay. The assay is classed as functional, organism-based.
The subject of another assay is Candida albicans. Briefly: Antifungal activity against Candida albicans ATCC 14053 at 200 ug/disk after 48 hrs by standard disk diffusion assay. It counts as functional, organism-based.

The structures appear in SMILES notation. Active and inactive are the calls of the source. The rule behind the calls is not given here.

In the case of `C/C=C/C=C/C(=O)c1cc(C)c(OC)cc1O`, the result in the assay with Aspergillus flavus was inactive.
With `C/C=C/CCC(=O)c1cc(CO)c(OC)cc1O`, the zone of inhibition at 200 µg/disc in the assay on Aspergillus flavus was determined as 18 mm.
On to `CCCC(O)[C@H]1OCC2=C1[C@@H](O)[C@H]1O[C@H]1[C@@H]2O` (stereo partly drawn), for which the outcome with Fusarium verticillioides, in the assay with Aspergillus flavus, in the assay on Staphylococcus aureus, with Escherichia coli and in the assay with Candida albicans was inactive.
Take `O[C@@H]1c2cocc2[C@@H](O)[C@H]2O[C@H]21`: the outcome in the assay on Fusarium verticillioides, in the assay on Aspergillus flavus, in the assay with Staphylococcus aureus, in the assay on Escherichia coli and in the assay on Candida albicans was inactive.
For `C/C=C/C=C/C(=O)c1cc(C=O)c(OC)cc1O`, the zone of inhibition at 200 µg/disc with Aspergillus flavus was 40 mm.
